Activity calls are given as the source filed them.
Assays:
[1] = Stability of the compound in Sprague-Dawley rat plasma by LC-MS/MS analysis; assay type: ADME, cell-free
Summary of the method: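 Compounds were incubated in plasma from adult male SD rats at 37 °C for up to 72 h. Samples at each time point underwent solid-phase extraction and LC-MS/MS analysis to follow degradation and derive half-life.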

Rattus norvegicus = assay: Antidiabetic activity in Sprague-Dawley rat assessed as time required to increase in plasma insulin level at 25 nmol/kg, ip treated 30 mins prior to glucose challenge by ELISA; assay type: functional
Summary of the method: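 Male SD rats (200–250 g), fasted 12 h, n = 6/group, received 25 nmol/kg i.p. or saline 30 min before an oral glucose load (10 g/kg, set as 0 min). EDTA plasma insulin was measured by rat insulin ELISA.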

Mus musculus [2] = assay: Hypoglycemic activity in STZ-induced diabetic Kunming mouse model assessed as time required to reduce blood glucose level of […] at 150 nmol/kg, ip administered as single dose; assay type: functional
Summary of the method: (§1)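 Non-fasted STZ-diabetic Kunming mice with free access to food and water received a single i.p. injection (25 or 150 nmol/kg) or saline; n = 6/group. Blood glucose was followed over time. Euglycemic duration was defined as time below 8.35 mmol/L, and glucose AUC0–36h was calculated.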

Mus musculus [3] = assay: Hypoglycemic activity in STZ-induced diabetic Kunming mouse model assessed as reduction in glucose AUC (0 to 36 hrs) at 150 nmol/kg, ip administered as single dose; assay type: functional, organism-based; summary of the method: as §1
INS1 = assay: Cytoprotective activity against STZ-induced oxidative stress in rat INS-1 cells assessed as reduction in apoptosis at 10 nM after 24 hrs by Annexin-V-FITC/propidium iodide staining based flow cytometric analysis; assay type: functional, cell-based
Summary of the method: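 INS-1 cells, about 5000/well, were seeded for 24 h, then exposed to glucolipotoxic medium, 50 µM H2O2 or 1 µM STZ, plus peptide at 10 nM, for 24 h. Apoptosis was analyzed by flow cytometry; triplicate, repeated three times.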

Mus musculus [4] = assay: Antidiabetic activity in C57BL/6 mouse assessed as reduction in blood glucose level at 25 nmol/kg, ip treated 30 mins prior to glucose challenge measured up to 90 mins by IPGTT; assay type: functional, organism-based
Summary of the method: (§2)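 Male C57BL/6 mice, 6 weeks old, fasted overnight (12 h), n = 6/group; given 25 nmol/kg or saline i.p., then i.p. glucose challenge (2.0 g/kg) 30 min later, set as 0 h. Glucose challenges were repeated at 6 h intervals to mimic three meals a day. Blood glucose was followed and AUC calculated.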

Mus musculus [5] = assay: Antidiabetic activity in C57BL/6 mouse assessed as reduction in blood glucose AUC (0 to 120 mins) at 25 nmol/kg, ip treated 30 mins prior to glucose challenge by IPGTT; assay type: functional, organism-based; summary of the method: as §2
Mus musculus [6] = assay: Antidiabetic activity in STZ-induced diabetic Kunming mouse model assessed as increase in islet beta-cell area 25 nmol/kg, ip administered once daily for 3 weeks measured post last dose by hematoxylin and eosin staining based assay; assay type: functional, organism-based
Summary of the method: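 STZ-diabetic mice were dosed 25 nmol/kg i.p. once daily; normal mice and saline-treated mice served as references. After 21 days the pancreas was fixed, sectioned at 5 µm and stained with H&E. Islet area was measured by manually tracing the islet perimeter; n = 6/group.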

Mus musculus [7] = assay: Antidiabetic activity in STZ/diet-induced obese C57BL/6 mouse assessed as reduction in cumulative food intake at 25 nmol/kg, ip administered daily for 4 weeks measured daily during compound dosing relative to control; assay type: functional; parameters: scale not given: the % may be the effect or the level left
Summary of the method: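 Male C57BL/6J DIO mice on high-fat diet were treated for 4 weeks with saline as control; LFD-fed mice (n = 6/group) were used as normal reference. Water intake, food intake and body weight were recorded daily. Terminal serum leptin and adiponectin were measured by ELISA. TC, TG, HDL, LDL, ALT and AST were measured on a clinical chemistry analyzer.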

Mus musculus [8] = assay: Antidiabetic activity in STZ/diet-induced obese C57BL/6 mouse assessed as reduction in size of brown adipocytes at 25 nmol/kg, ip administered daily for 4 weeks measured post last dose; assay type: functional, organism-based

CC[C@H](C)[C@H](NC(=O)[C@H](Cc1ccccc1)NC(=O)[C@H](CCC(=O)O)NC(=O)[C@H](CCCCN)NC(=O)[C@H](C)NC(=O)[C@H](C)NC(=O)[C@H](CCC(N)=O)NC(=O)CNC(=O)[C@H](CCC(=O)O)NC(=O)[C@H](CC(C)C)NC(=O)[C@H](Cc1ccc(O)cc1)NC(=O)[C@H](CO)NC(=O)[C@H](CO)NC(=O)[C@@H](NC(=O)[C@H](CC(=O)O)NC(=O)[C@H](CO)NC(=O)[C@@H](NC(=O)[C@H](Cc1ccccc1)NC(=O)[C@@H](NC(=O)CNC(=O)[C@H](CCC(=O)O)NC(=O)CNC(=O)[C@@H](N)Cc1cnc[nH]1)[C@@H](C)O)[C@@H](C)O)C(C)C)C(=O)N[C@@H](C)C(=O)N[C@@H](Cc1c[nH]c2ccccc12)C(=O)N[C@@H](CC(C)C)C(=O)N[C@H](C(=O)N[C@@H](CCCCN)C(=O)NCC(=O)N[C@@H](CCCNC(=N)N)C(=O)N[C@@H](CSC1CC(=O)N(CCCCCCCCCCCC(=O)O)C1=O)C(N)=O)C(C)C (stereo not given in full)
Stability [1]: Stable | Time (Rattus norvegicus): 15 to 60 min | Time (Mus musculus [2]): 11.5 h | Activity (Mus musculus [3]): Active | Activity (INS1): Active | Activity (Mus musculus [4]): inactive | Activity (Mus musculus [5]): Active | Activity (Mus musculus [6]): Active | Activity (Mus musculus [7]): 24.9% | Activity (Mus musculus [8]): Active

Source: ChEMBL document CHEMBL4219235, “Novel fatty acid chain modified GLP-1 derivatives with prolonged in vivo glucose-lowering ability and balanced glucoregulatory activity” (Bioorg Med Chem, 2018)
